Experimental findings from ChEMBL document CHEMBL1148287, “Design of potent, selective, and orally bioavailable inhibitors of cysteine protease cathepsin k” (J Med Chem, 2004) are described below.

Data set [1] can be described thus: Area Under plasma concentration time curve in rat upon peroral administration. It is filed as ADME, organism-based. The conditions noted are these: po. In short, it runs like this: (§1)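 Rats were dosed iv into the femoral vein at 5 mg/kg or orally at 10 mg/kg, from a solution in 15% solutol/citrate buffer/0.1% ascorbic acid, pH 3.5. Blood was drawn from a jugular cannula before dosing and at 0.03–24 h, then clotted to serum. Samples were acetonitrile-precipitated with internal standard and analysed by LC-MS/MS (MRM). Parameters came from noncompartmental analysis.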

A short description of data set [2]: Half-life in rat. The conditions noted are these: in vivo. Format: ADME, organism-based. In short, it runs like this:
as §1

Data set [3] is described as follows: Bioavailability in rat. The conditions noted are these: in vivo. Format: ADME, organism-based. In short, it runs like this:
as §1

The nature of data set [4]: Peak plasma concentration in rat. Format: ADME, organism-based. In short, it runs like this:
as §1

Data set [5] in a line: Percent instability was measured by Rat S9 liver […] metabolism assay, in vitro. Format: ADME, Liver S9 fraction. The note with it: read-out: Activity. The method, boiled down: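 Rat S9 liver metabolism, read as % metabolized after 1 h incubation at 37 °C, run in duplicate.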
A short description of data set [6]: Maximum time required to achieve Cmax was determined in rat. Format: ADME, organism-based. The note with it: in vivo. In short, it runs like this:
as §1

In data set [7] the target is T1, Cathepsin K (Homo sapiens, UniProt P43235).
T1 sequence (P43235 whole entry): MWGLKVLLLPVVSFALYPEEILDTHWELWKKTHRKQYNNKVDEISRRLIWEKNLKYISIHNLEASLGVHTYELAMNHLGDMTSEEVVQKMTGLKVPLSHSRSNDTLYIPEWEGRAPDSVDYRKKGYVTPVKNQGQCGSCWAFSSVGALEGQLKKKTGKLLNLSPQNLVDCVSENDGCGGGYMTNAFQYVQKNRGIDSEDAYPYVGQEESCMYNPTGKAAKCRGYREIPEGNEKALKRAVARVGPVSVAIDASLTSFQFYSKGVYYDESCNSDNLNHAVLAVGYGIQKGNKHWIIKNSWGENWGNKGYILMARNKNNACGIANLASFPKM
In words: Concentration required to inhibit 50% of cysteine protease cathepsin K of human. The method, boiled down: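 Reactions were started by adding inhibitor plus substrate to enzyme. AMC fluorescence (ex 360/em 440) progress curves were followed over 2.3 h at varied inhibitor concentrations. IC50 was fitted as rate = Vmax/(1+[I]/IC50).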

For a further data set, the species on record is Rattus norvegicus. In words: Volume of distribution in steady state was determined in rat. It is filed as ADME, organism-based. The conditions noted are these: in vivo. In short, it runs like this: as §1
A short description of data set [8]: Compound was tested for its cell permeability in the Madin-Darby canine kidney cell monolayer transport assay. The conditions noted are these: dog, MDCK; read-out: Activity. It is filed as ADME, Canis lupus familiaris.
The target of data set [9] is T2, Cathepsin K (Rattus norvegicus, UniProt O35186).
T2 sequence (O35186 whole entry): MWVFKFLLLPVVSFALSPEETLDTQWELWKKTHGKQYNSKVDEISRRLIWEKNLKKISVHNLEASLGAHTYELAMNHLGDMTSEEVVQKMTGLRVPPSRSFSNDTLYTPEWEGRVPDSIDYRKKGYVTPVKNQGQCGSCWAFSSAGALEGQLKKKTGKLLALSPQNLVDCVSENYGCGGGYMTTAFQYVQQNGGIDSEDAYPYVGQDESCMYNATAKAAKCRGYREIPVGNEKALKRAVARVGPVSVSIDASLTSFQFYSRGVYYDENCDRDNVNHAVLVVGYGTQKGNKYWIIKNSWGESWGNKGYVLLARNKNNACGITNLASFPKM
In words: Inhibition of cysteine protease cathepsin K of rat.

The nature of data set [10]: Selectivity as ratio between IC50 against Cathepsin B and IC50 against Cathepsin K. The method, boiled down:
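Human liver cathepsin B and recombinant human cathepsin K were each run with Cbz-Phe-Arg-AMC at 10 μM final (Km 400 and 70 μM). Both used pH 5.5 acetate/DTT/NaCl buffer, 10% DMSO, 30 °C and a 2.3 h fluorescence progress-curve read (ex 360/em 440). IC50s were fitted from rate vs [I], and the ratio of the two IC50s was taken.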

The target in data set [11] is Cathepsin (H and K) (Homo sapiens) (UniProt P09668+P43235). In words: Selectivity for Cathepsins H and K, ratio of IC50. It is filed as protein assay. In short, it runs like this:
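Human liver cathepsin H was run with L-Arg-β-naphthalamide at 50 μM final (Km 195 μM), read at ex 340/em 420. Human cathepsin K used Cbz-Phe-Arg-AMC at 10 μM, read at ex 360/em 440. Both were at pH 5.5 with DTT/NaCl and 10% DMSO at 30 °C, with 2.3 h progress curves. IC50s were fitted from rate vs [I] and ratioed.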

Data set [12] in a line: Selectivity as ratio between IC50 against Cathepsin L and IC50 against Cathepsin K. In short, it runs like this: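 Both assays used pH 5.5 acetate/DTT/NaCl, 10% DMSO, 30 °C and AMC fluorescence progress curves over 2.3 h. IC50s were fitted from rate vs [I] and taken as a ratio.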
A short description of data set [13]: Selectivity ratio between IC50 against Cathepsin S and IC50 against Cathepsin K. In short, it runs like this: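 Recombinant human cathepsin S was run with Cbz-Val-Val-Arg-AMC at 10 μM final (Km >100 μM); human cathepsin K used Cbz-Phe-Arg-AMC at 10 μM. Both were in pH 5.5 sodium acetate with 10 mM DTT, 120 mM NaCl and 10% DMSO at 30 °C, with AMC fluorescence progress curves over 2.3 h. The ratio was taken from the fitted IC50s.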

For the next data set, the species on record is Homo sapiens. In words: Selectivity as ratio between IC50 against Cathepsin V and IC50 against Cathepsin K. The method, boiled down:
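Conditions were pH 5.5 acetate buffer with 10 mM DTT, 120 mM NaCl and 10% DMSO at 30 °C, with fluorescence progress curves over 2.3 h. The IC50 fits gave the ratio.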

Sequence of Cathepsin (H and K) (Homo sapiens) (P09668 whole entry, looked up, one chain of several): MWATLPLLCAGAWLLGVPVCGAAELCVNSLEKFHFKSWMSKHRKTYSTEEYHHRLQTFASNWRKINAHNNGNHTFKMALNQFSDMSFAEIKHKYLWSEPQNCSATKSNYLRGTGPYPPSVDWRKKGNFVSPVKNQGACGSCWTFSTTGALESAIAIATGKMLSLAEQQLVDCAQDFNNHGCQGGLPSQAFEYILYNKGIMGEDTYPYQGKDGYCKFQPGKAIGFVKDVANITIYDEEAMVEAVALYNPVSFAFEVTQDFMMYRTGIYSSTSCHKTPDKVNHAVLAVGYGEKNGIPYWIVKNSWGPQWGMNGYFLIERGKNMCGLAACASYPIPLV

Broadly, the AUC is the area under the concentration-time curve, a measure of exposure. Read a low AUC as less exposure. The term half-life denotes the time needed for the level to fall by half in the phase considered. Higher therefore signals slow decline. Usually bioavailability stands for the share of a dose that reaches the circulation, judged against a reference dose that is usually intravenous. Read a high bioavailability as good availability. Usually Cmax stands for the highest concentration seen after dosing. In general, Tmax refers to the time from dosing to the highest level. Usually IC50 stands for the point on the concentration scale where inhibition reaches its midpoint. As for `CCCC[C@H](NC(=O)OC(C(C)C)C(C)C)C(=O)C(=O)Nc1nncs1`, the AUC in data set [1] was determined as 920 ng·h/mL. The same compound yielded a half-life in [2] of 2.83 h. Moreover, the bioavailability in [3] was found to be 15%. In data set [4], this compound had a peak concentration (Cmax) of 690 ng/mL. For the same compound, in [5], the metabolised was 96%. The Tmax in data set [6] is 0.633 h. This compound had a 50% inhibitory concentration (IC50) at Cathepsin K [7] of 0.083 µM.

As a reminder, the Vss is the apparent volume that relates the amount in the body to the concentration in plasma or blood. A higher Vss goes with wide distribution into tissue. As to `CCCC[C@H](NC(=O)OC(C(C)C)C(C)C)C(=O)C(=O)Nc1cc[nH]n1`, the Vss in the data set filed under Rattus norvegicus stood at 15 L/kg. This compound also came in with an AUC in [1] of 1100 ng·h/mL. The compound also registered a half-life in data set [2] of 11.7 h. In addition, the Papp in data set [8] amounted to 48 ×10⁻⁶ cm/s. The bioavailability in data set [3] was 41%. In data set [4], this compound registered a Cmax of 370 ng/mL. Also, the metabolised in data set [5] came out at 77%. The Tmax in data set [6] was 0.25 h. In addition, the values for the 50% inhibitory concentration (IC50) against Cathepsin K [7] and against Cathepsin K [9] were 0.00077 µM and 0.013 µM, respectively. Besides, the Ratio in data set [10] is 670; in data set [11], 30; in data set [12], 40; in data set [13], 3; in the data set listed under Homo sapiens, 21.

`CCCC[C@H](NC(=O)OC(C(C)C)C(C)C)C(=O)C(=O)Nc1ccnn1C` gave an area under the curve (AUC) in [1] of 1800 ng·h/mL. Moreover, in data set [2], the half-life amounted to 4 h. Further, the Papp in data set [8] was determined as 49 ×10⁻⁶ cm/s. The bioavailability in data set [3] was 28%. In data set [4], the concentration peaked (Cmax) at 970 ng/mL. Further, the metabolised in data set [5] is 99%. In addition, in data set [6], the Tmax is 0.633 h. Besides, the IC50 on Cathepsin K [7] stood at 0.032 µM; at Cathepsin K [9], 1.7 µM. The Ratio in [10] was greater than 400; in [11], greater than 400; in data set [12], 250; in data set [13] it was 91; in the data set filed under Homo sapiens, 50.

Consider `CCCC[C@H](NC(=O)OC(C(C)C)C(C)C)C(=O)C(=O)Nc1ccnn1-c1ccncc1`, for which the half-maximal inhibitory concentration (IC50) stood at 0.025 µM against Cathepsin K [7] and 0.47 µM against Cathepsin K [9]. In addition, the Ratio in [10] is greater than 500; in data set [11], greater than 500; in data set [12], 44; in data set [13], 5.4; in the data set filed under Homo sapiens, 19.

With `CCCC[C@H](NC(=O)OC(C(C)C)C(C)C)C(=O)C(=O)Nc1ccnn1C1CCC1`, the IC50 is 0.015 µM against Cathepsin K [7] and 1.1 µM at Cathepsin K [9]. Further, the Ratio was greater than 830 in data set [10]; greater than 830 in data set [11]; 290 in data set [12]; 130 in data set [13]; 140 in the data set filed under Homo sapiens.

With `CCCC[C@H](NC(=O)OC(C(C)C)C(C)C)C(=O)C(=O)Nc1ccccn1`, in data set [1], the AUC was 2700 ng·h/mL. In [2], this compound gave a half-life of 2.17 h. In addition, the Papp in data set [8] is 21 ×10⁻⁶ cm/s. Further, the bioavailability in data set [3] came out at 58%. This compound had a maximum concentration (Cmax) in [4] of 1400 ng/mL. Besides, in [5], the metabolised was found to be 63%. The time of peak concentration (Tmax) in [6] is 0.25 h. The same compound yielded a half-inhibitory concentration (IC50) against Cathepsin K [7] of 0.032 µM.

On to `CCCC[C@H](NC(=O)OC(C(C)C)C(C)C)C(=O)C(=O)Nc1[nH]ncc1-c1ccccc1`, for which the IC50 against Cathepsin K [7] was determined as 0.00021 µM; on Cathepsin K [9], 0.0018 µM. Further, the Ratio was determined as 1200 in data set [10]; 1700 in data set [11]; 25 in data set [12]; 4.1 in data set [13]; 9.1 in the data set filed under Homo sapiens.

Consider `CCCC[C@H](NC(=O)OC(C(C)C)C(C)C)C(=O)C(=O)Nc1ccnn1CC(C)C`, for which the figures for the IC50 at Cathepsin K [7] and on Cathepsin K [9] were 0.039 µM and 2.7 µM, respectively. The Ratio is greater than 320 in data set [10]; greater than 320 in [11]; 260 in data set [12]; 59 in data set [13]; 120 in the data set filed under Homo sapiens.

Regarding `CCCC[C@H](NC(=O)OC(C(C)C)C(C)C)C(=O)C(=O)Nc1[nH]ncc1C`, in [8], the Papp was 37 ×10⁻⁶ cm/s. In data set [5], the metabolised was 68%. For the same compound, the half-inhibitory concentration (IC50) came to 0.00047 µM against Cathepsin K [7] and 0.0055 µM against Cathepsin K [9]. The Ratio is 1100 in [10]; 2100 in data set [11]; 26 in [12]; 1.7 in [13]; 14 in the data set listed under Homo sapiens.

As to `CCCC[C@H](NC(=O)OC(C(C)C)C(C)C)C(=O)C(=O)Nc1ccnn1-c1ccccn1`, the concentration for half-maximal inhibition (IC50) at Cathepsin K [7] amounted to 0.062 µM; against Cathepsin K [9] it was 1.2 µM. Further, the Ratio was greater than 200 in data set [10], 40 in data set [12], 8.3 in [13] and 19 in the data set filed under Homo sapiens.

`CCCC[C@H](NC(=O)OC(C(C)C)C(C)C)C(=O)C(=O)Nc1ccnn1CC1CC1`: the half-maximal inhibitory concentration (IC50) turned out to be 0.027 µM against Cathepsin K [7] and 1.7 µM on Cathepsin K [9]. Besides, the Ratio in data set [10] was greater than 470; in data set [11], greater than 470; in [12] it was 220; in data set [13] it was 41; in the data set listed under Homo sapiens it was 63.

With `CCCC[C@H](NC(=O)OC(C(C)C)C(C)C)C(=O)C(=O)Nc1cc(-c2ccccc2)[nH]n1`, the Ratio in [10] came out at 520; in data set [11] it was 18; in data set [12], 25; in data set [13], 7; in the data set listed under Homo sapiens it was 20.

The compound `CCCC[C@H](NC(=O)OC(C(C)C)C(C)C)C(=O)C(=O)Nc1nccs1` came in with an exposure (AUC) in [1] of 750 ng·h/mL. In addition, in [2], the half-life was found to be 2.17 h. In [8], the Papp was determined as 23 ×10⁻⁶ cm/s. Besides, the bioavailability in data set [3] worked out at 18%. In addition, in [4], the maximum concentration (Cmax) turned out to be 170 ng/mL. The metabolised in data set [5] was found to be 98%. For the same compound, the Tmax in data set [6] was 0.167 h. The half-maximal inhibitory concentration (IC50) against Cathepsin K [7] turned out to be 0.04 µM.
